# Measured values taken from ChEMBL document CHEMBL1145859, “Tethered dimers as NAD synthetase inhibitors with antibacterial activity” (J Med Chem, 2003).
# What was measured:
# [1] = biological target: T1, NH(3)-dependent NAD(+) synthetase (Bacillus subtilis (strain 168), UniProt P08164); experiment: Inhibitory activity against Bacillus subtilis NAD synthetase
# T1 sequence (P08164 whole entry): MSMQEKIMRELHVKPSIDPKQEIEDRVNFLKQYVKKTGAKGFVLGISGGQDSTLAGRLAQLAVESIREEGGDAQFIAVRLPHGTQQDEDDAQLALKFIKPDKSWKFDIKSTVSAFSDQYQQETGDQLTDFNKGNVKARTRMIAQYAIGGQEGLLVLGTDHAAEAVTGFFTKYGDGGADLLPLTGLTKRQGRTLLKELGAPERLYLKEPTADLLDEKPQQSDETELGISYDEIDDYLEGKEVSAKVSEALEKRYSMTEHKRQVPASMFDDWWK
# Summary of the method: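 Purified recombinant B. subtilis NAD synthetase (2.0 µg/mL) in coupled assay, pH 8.5: 58.5 mM HEPES, 18.5 mM NH4Cl, 19.5 mM KCl, 9.75 mM MgCl2, 1% EtOH, 0.1 mM NaAD, 0.3% BOG, 40 µg/mL yeast ADH, 0.2 mM ATP, 2.5% DMSO. ATP-started, 10 min, guanidine·HCl stop; NADH read at A340 and fluorescence 460 nm, background-subtracted; IC50 from % inhibition at six concentrations.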
# Bacillus subtilis = experiment: Minimum inhibitory concentration required against Bacillus subtilis ATCC 14289; type: functional
# Summary of the method: (§1)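 Broth doubling-dilution MIC run in duplicate series from 50 µg/mL (1% DMSO final). Each tube received 0.01 mL of inoculum from a log-phase culture (5–6 h, 37 °C) adjusted to about 5 × 10^8 CFU/mL. Incubation 20 h at 37 ± 2 °C. MIC is the lowest concentration with no visible growth. Viability, sterility and reference-antibiotic controls included.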
# Staphylococcus aureus [2] = experiment: Minimum inhibitory concentration required against Staphylococcus aureus ATCC 29213; type: functional; summary of the method: as §1
# Staphylococcus aureus [3] = experiment: Minimum inhibitory concentration required against Staphylococcus aureus ATCC 33591; type: functional; summary of the method: as §1
# Staphylococcus aureus [4] = experiment: Minimum inhibitory concentration required against Staphylococcus aureus ATCC 33592; type: functional; summary of the method: as §1
# Staphylococcus aureus [5] = experiment: Minimum inhibitory concentration required against Staphylococcus aureus ATCC 33593; type: functional; summary of the method: as §1
# Pseudomonas aeruginosa = experiment: Minimum inhibitory concentration required against Pseudomonas aeruginosa ATCC 27853; type: functional; summary of the method: as §1
# Salmonella enteritidis [6] = experiment: Minimum inhibitory concentration required against Salmonella enteritidis ATCC 13076; type: functional, Salmonella enterica subsp. enterica serovar Enteritidis; details: Salmonella enterica; summary of the method: as §1
# Salmonella enteritidis [7] = experiment: microbe, parasite or virus in culture; details: Salmonella enterica, ATCC 13076
Compound,IC50 [1],further results
C[N+](C)(C)c1ccc(CC(=O)OCCCCCCCCn2ccc3ccccc32)cc1,63 µM,–
C[N+](C)(C)c1ccc(CC(=O)OCCCCCCCCCn2ccc3cc([N+](=O)[O-])ccc32)cc1,24 µM,–
C[N+](C)(C)c1ccc(CC(=O)OCCCCCCn2ccc3cc([N+](=O)[O-])ccc32)cc1,84 µM,–
C[n+]1cccc(C(=O)OCCCCCn2ccc3cc([N+](=O)[O-])ccc32)c1,1000 µM,–
COC(=O)c1cc2cc(OCc3ccccc3)ccc2n1CCCCCCCCCOC(=O)c1ccc[n+](C)c1,27 µM,–
C[n+]1cccc(C(=O)OCCCCCCCCCn2ccc3ccccc32)c1,48 µM,–
C[n+]1cccc(C(=O)OCCCCCCn2ccc3cc(OCc4ccccc4)ccc32)c1,29 µM,–
C[n+]1cccc(C(=O)OCCCCCn2ccc3cc(OCc4ccccc4)ccc32)c1,94 µM,–
C[N+](C)(C)c1ccc(CC(=O)OCCCCCCCCCn2ccc3ccccc32)cc1,54 µM,–
O=C(OCCn1ccc2cc([N+](=O)[O-])ccc21)c1cccnc1,> 1000 µM,–
C[N+](C)(C)c1ccc(CC(=O)OCCCCn2ccc3cc(OCc4ccccc4)ccc32)cc1,84 µM,–
COC(=O)c1cc2cc(OCc3ccccc3)ccc2n1CCCCCCCCCOC(=O)Cc1ccc([N+](C)(C)C)cc1,18 µM,MIC (Bacillus subtilis): 1.5 µM; MIC (Staphylococcus aureus [2]): 6.2 µM
COc1cccc(OC)c1C(=O)N[C@@H]1C(=O)N2[C@@H]1SC(C)(C)[C@@H]2C(=O)O,> 1 µM,MIC (Staphylococcus aureus [2]): 1 µM; MIC (Staphylococcus aureus [3]): 32 µM; MIC (Staphylococcus aureus [4]): 32 µM; MIC (Staphylococcus aureus [5]): 32 µM
CO[C@H]1/C=C/O[C@@]2(C)Oc3c(C)c(O)c4c(O)c(c(/C=N/N5CCN(C)CC5)c(O)c4c3C2=O)NC(=O)/C(C)=C\C=C\[C@H](C)[C@H](O)[C@@H](C)[C@@H](O)[C@@H](C)[C@H](OC(C)=O)[C@@H]1C [RIFAMPIN],> 1 µM,MIC (Bacillus subtilis): 1 µM
O=C(OCCCCCCn1ccc2cc([N+](=O)[O-])ccc21)c1cccnc1,> 1000 µM,–
O=C(OCCCCn1ccc2cc([N+](=O)[O-])ccc21)c1cccnc1,> 1000 µM,–
O=C(OCCCCCn1ccc2cc([N+](=O)[O-])ccc21)c1cccnc1,> 1000 µM,–
COC(=O)c1cc2ccccc2n1CCCCCCCCCOC(=O)c1ccc[n+](C)c1,34 µM,–
C[N+](C)(C)c1ccc(CC(=O)OCCCCCCn2ccc3cc(OCc4ccccc4)ccc32)cc1,69 µM,–
COC(=O)c1cc2cc(OCc3ccccc3)ccc2n1CCCCCCCOC(=O)Cc1ccc([N+](C)(C)C)cc1,9 µM,MIC (Bacillus subtilis): 1.5 µM; MIC (Pseudomonas aeruginosa): > 50 µM; MIC (Salmonella enteritidis [6]): > 50 µM; MIC (Staphylococcus aureus [2]): 1.5 µM; MIC (Staphylococcus aureus [3]): 6.2 µM; MIC (Staphylococcus aureus [4]): 3.1 µM; MIC (Staphylococcus aureus [5]): 3.1 µM
C[N+](C)(C)c1ccc(CC(=O)OCCCCn2ccc3cc([N+](=O)[O-])ccc32)cc1,89 µM,–
C[N+](C)(C)c1ccc(CC(=O)OCCCCCn2ccc3cc(OCc4ccccc4)ccc32)cc1,60 µM,–
COc1cc(Cc2cnc(N)nc2N)cc(OC)c1OC [TRIMETHOPRIM],> 1 µM,MIC (Salmonella enteritidis [7]): 0.5 µM
C[n+]1cccc(C(=O)OCCCCCCCCn2ccc3cc(OCc4ccccc4)ccc32)c1,–,MIC (Bacillus subtilis): 6.2 µM; MIC (Pseudomonas aeruginosa): 50 µM; MIC (Salmonella enteritidis [6]): 50 µM; MIC (Staphylococcus aureus [2]): 1.5 µM; MIC (Staphylococcus aureus [3]): 12.5 µM; MIC (Staphylococcus aureus [4]): 6.2 µM; MIC (Staphylococcus aureus [5]): 3.1 µM

Compound,IC50 [1],further results
C[n+]1cccc(C(=O)OCCOCCOCCn2ccc3cc(OCc4ccccc4)ccc32)c1,> 200 µM,MIC (Bacillus subtilis): > 50 µM; MIC (Staphylococcus aureus [2]): > 50 µM
COC(=O)c1cc2ccccc2n1CCCCCCCOC(=O)c1ccc[n+](C)c1,34 µM,–
O=C(OCCCCCCCCn1ccc2cc([N+](=O)[O-])ccc21)c1cccnc1,> 1000 µM,–
COC(=O)c1cc2ccccc2n1CCCCCCCCOC(=O)Cc1ccc([N+](C)(C)C)cc1,14 µM,MIC (Bacillus subtilis): 6.2 µM; MIC (Pseudomonas aeruginosa): > 50 µM; MIC (Salmonella enteritidis [6]): > 50 µM; MIC (Staphylococcus aureus [2]): 3.1 µM
O=C(OCCCCCCCn1ccc2cc([N+](=O)[O-])ccc21)c1cccnc1,> 1000 µM,–
O=C(OCCCCCCCCn1ccc2cc(O)ccc21)c1cccnc1,> 200 µM,–
COC(=O)c1cc2cc(OCc3ccccc3)ccc2n1CCCCCCOC(=O)c1ccc[n+](C)c1,37 µM,–
C[N+](C)(C)c1ccc(CC(=O)OCCCCCn2ccc3cc([N+](=O)[O-])ccc32)cc1,70 µM,–
C[n+]1cccc(C(=O)OCCCn2ccc3cc([N+](=O)[O-])ccc32)c1,> 1000 µM,–
COC(=O)c1cc2cc(OCc3ccccc3)ccc2n1CCCCCCCCOC(=O)c1cc[n+](C)cc1,10 µM,MIC (Bacillus subtilis): 12.5 µM; MIC (Pseudomonas aeruginosa): > 50 µM; MIC (Salmonella enteritidis [6]): > 50 µM; MIC (Staphylococcus aureus [2]): 6.2 µM
C[n+]1cccc(C(=O)OCCn2ccc3cc([N+](=O)[O-])ccc32)c1,> 1000 µM,–
C[n+]1cccc(C(=O)OCCCCn2ccc3cc([N+](=O)[O-])ccc32)c1,> 1000 µM,–
COc1ccc2c(ccn2CCCCCCCOC(=O)c2ccc[n+](C)c2)c1,24 µM,–
O=C(OCCCn1ccc2cc([N+](=O)[O-])ccc21)c1cccnc1,> 1000 µM,–
COC(=O)c1cc2cc(OCc3ccccc3)ccc2n1CCCCCCCOC(=O)c1ccc[n+](C)c1,18 µM,MIC (Bacillus subtilis): 6.2 µM; MIC (Pseudomonas aeruginosa): > 50 µM; MIC (Salmonella enteritidis [6]): > 50 µM; MIC (Staphylococcus aureus [2]): 3.1 µM
COC(=O)c1cc2ccccc2n1CCCCCCOC(=O)Cc1ccc([N+](C)(C)C)cc1,24 µM,–
GENTAMICIN,–,MIC (Pseudomonas aeruginosa): 2 µM
C[n+]1cccc(C(=O)OCCCCCCCn2ccc3ccccc32)c1,95 µM,–
COC(=O)c1cc2ccccc2n1CCCCCCCCOC(=O)c1cc[n+](C)cc1,44 µM,–
C[N+](C)(C)c1ccc(CC(=O)OCCCCCCCCn2ccc3cc(OCc4ccccc4)ccc32)cc1,20 µM,MIC (Bacillus subtilis): 1.5 µM; MIC (Pseudomonas aeruginosa): > 50 µM; MIC (Salmonella enteritidis [6]): > 50 µM; MIC (Staphylococcus aureus [2]): 3.1 µM
COC(=O)c1cc2cc(OCc3ccccc3)ccc2n1CCCCCCOC(=O)Cc1ccc([N+](C)(C)C)cc1,12 µM,–
COC(=O)c1cc2ccccc2n1CCCCCCCOC(=O)Cc1ccc([N+](C)(C)C)cc1,19 µM,MIC (Bacillus subtilis): 1.5 µM; MIC (Pseudomonas aeruginosa): > 50 µM; MIC (Salmonella enteritidis [6]): > 50 µM; MIC (Staphylococcus aureus [2]): 12.5 µM
COC(=O)c1cc2cc(OCc3ccccc3)ccc2n1CCCCCCCCOC(=O)Cc1ccc([N+](C)(C)C)cc1,20 µM,–
C[n+]1cccc(C(=O)OCCCCCCn2ccc3cc([N+](=O)[O-])ccc32)c1,500 µM,–
